Publication PMC11959361 (RSC Advances, 2025)

What was measured:
[1] = test system: C26 (colon carcinoma) cell line; experiment: MTT cytotoxicity assay, C26; format: cell-based; conditions: 24 h
In short: (§1)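 Cells seeded at 5000 per well in Eagle's MEM with 10% fetal calf serum, 2 mM L-glutamine, penicillin and streptomycin, then held 24 h at 37 °C, 5% CO2. Serial concentrations of test compound in DMSO were added for 24 h, with PTX and DOX as references. MTT was added for 4 h at 37 °C. Formazan was dissolved in ethanol and read at 570 nm. Percent inhibition was computed against control and blank.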

[2] = test system: MCF7 (human breast cancer) cell line; experiment: MTT cytotoxicity assay, MCF7; format: cell-based; conditions: MCF7, 24 h
In short: as §1

[3] = test system: BAEC (bovine aorta endothelial) normal cell line; experiment: MTT cytotoxicity assay, BAEC normal cells; format: cell-based; conditions: 24 h with compound, IC50 ± SEM
In short: as §1

MCF7 and C26 cell lines = experiment: MTT cytotoxicity, stated over both cancer cell lines together; format: cell-based; conditions: Homo sapiens, MCF7, read-out: IC50 over MCF7 and C26
In short: as §1

[4] = test system: MCF7, A549 (non-small cell lung cancer) and HDFs (non-cancerous human dermal fibroblasts); conditions: doxorubicin value compared for healthy cells ref 20; cited from earlier work

| SMILES | IC50 [1] | IC50 [2] | IC50 ([3]; Bos taurus, BAEC, 24 h) | IC50 [3] | IC50 (MCF7 and C26 cell lines) | IC50 [4] |
| --- | --- | --- | --- | --- | --- | --- |
| Clc1ccc(Nc2nc(Cl)nc(Cl)n2)cc1 [1a, 4,6-Dichloro-N-(4-chlorophenyl)-1,3,5-triazin-2-amine] | 13.5 ± 0.24 µM | 5.35 ± 1.05 µM | – | – | – | – |
| Fc1ccc(Nc2nc(Cl)nc(Cl)n2)cc1 [1b, 4,6-Dichloro-N-(4-fluorophenyl)-1,3,5-triazin-2-amine] | 9.1 ± 0.61 µM | 7.89 ± 1.8 µM | – | – | – | – |
| COc1ccc(Nc2nc(Cl)nc(Cl)n2)cc1 [1c, 4,6-Dichloro-N-(4-methoxyphenyl)-1,3,5-triazin-2-amine] | 9.89 ± 0.17 µM | 1.77 ± 0.05 µM | – | – | – | – |
| Cc1ccc(Nc2nc(Cl)nc(Cl)n2)cc1 [1d, 4,6-Dichloro-N-(p-tolyl)-1,3,5-triazin-2-amine] | 9.99 ± 0.59 µM | 0.2 ± 0.11 µM | – | – | – | – |
| O=[N+]([O-])c1ccc(Nc2nc(Cl)nc(Cl)n2)cc1 [1e, 4,6-Dichloro-N-(4-nitrophenyl)-1,3,5-triazin-2-amine] | 48.3 ± 1.94 µM | 10.3 ± 1.51 µM | – | – | – | – |
| Clc1ccc(Nc2nc(N3CCCCC3)nc(N3CCCCC3)n2)cc1 [2a, N-(4-Chlorophenyl)-4,6-di(piperidin-1-yl)-1,3,5-triazin-2-amine] | 47.5 ± 2.86 µM | 23.6 ± 2.56 µM | 49 ± 3.16 µM | – | – | – |
| Fc1ccc(Nc2nc(N3CCCCC3)nc(N3CCCCC3)n2)cc1 [2b, N-(4-Fluorophenyl)-4,6-di(piperidin-1-yl)-1,3,5-triazin-2-amine] | 33.6 ± 1.86 µM | 32.9 ± 4.23 µM | 21.2 ± 2.4 µM | – | – | – |
| COc1ccc(Nc2nc(N3CCCCC3)nc(N3CCCCC3)n2)cc1 [2c, N-(4-Methoxyphenyl)-4,6-di(piperidin-1-yl)-1,3,5-triazin-2-amine] | 99.4 ± 14.1 µM | 50.9 ± 8.54 µM | 15.1 ± 1.98 µM | – | – | – |
| Cc1ccc(Nc2nc(N3CCCCC3)nc(N3CCCCC3)n2)cc1 [2d, 4,6-Di(piperidin-1-yl)-N-(p-tolyl)-1,3,5-triazin-2-amine] | 0.38 ± 0.23 µM | 6.54 ± 1.16 µM | 1.84 ± 0.64 µM | – | – | – |
| O=[N+]([O-])c1ccc(Nc2nc(N3CCCCC3)nc(N3CCCCC3)n2)cc1 [2e, N-(4-Nitrophenyl)-4,6-di(piperidin-1-yl)-1,3,5-triazin-2-amine] | 8.28 ± 1.9 µM | 26.1 ± 1.86 µM | 315 ± 9.53 µM | – | – | – |
| Clc1ccc(Nc2nc(N3CCOCC3)nc(N3CCOCC3)n2)cc1 [3a, N-(4-Chlorophenyl)-4,6-dimorpholino-1,3,5-triazin-2-amine] | 1.21 ± 0.47 µM | 42.4 ± 4.48 µM | 41.2 ± 2.55 µM | – | – | – |
| Fc1ccc(Nc2nc(N3CCOCC3)nc(N3CCOCC3)n2)cc1 [3b, N-(4-Fluorophenyl)-4,6-dimorpholino-1,3,5-triazin-2-amine] | 24.5 ± 0.86 µM | 6.19 ± 1.2 µM | 7.98 ± 0.97 µM | – | – | – |
| COc1ccc(Nc2nc(N3CCOCC3)nc(N3CCOCC3)n2)cc1 [3c, N-(4-Methoxyphenyl)-4,6-dimorpholino-1,3,5-triazin-2-amine] | 76.8 ± 8.45 µM | 43.5 ± 4.23 µM | 2.01 ± 0.59 µM | – | – | – |
| Cc1ccc(Nc2nc(N3CCOCC3)nc(N3CCOCC3)n2)cc1 [3d, 4,6-Dimorpholino-N-(p-tolyl)-1,3,5-triazin-2-amine] | 16.3 ± 2.22 µM | 22.3 ± 1.49 µM | 0.57 ± 0.24 µM | – | – | – |
| O=[N+]([O-])c1ccc(Nc2nc(N3CCOCC3)nc(N3CCOCC3)n2)cc1 [3e, 4,6-Dimorpholino-N-(4-nitrophenyl)-1,3,5-triazin-2-amine] | 14.7 ± 1.7 µM | 13.7 ± 1.96 µM | 86.2 µM | 86.3 ± 6.79 µM | – | – |
| COc1cccc2c1C(=O)c1c(O)c3c(c(O)c1C2=O)C[C@@](O)(C(=O)CO)C[C@@H]3O[C@H]1C[C@H](N)[C@H](O)[C@H](C)O1 [DOX, Doxorubicin, reference compound] | 8.06 ± 1.02 µM | 10.5 ± 0.86 µM | 4.79 ± 0.53 µM | – | 8.06 to 10.5 µM | 0.42 µM |
| CC(=O)O[C@H]1C(=O)[C@@]2(C)[C@H]([C@H](OC(=O)c3ccccc3)[C@]3(O)C[C@H](OC(=O)[C@H](O)[C@@H](NC(=O)c4ccccc4)c4ccccc4)C(C)=C1C3(C)C)[C@]1(OC(C)=O)CO[C@@H]1C[C@@H]2O [PTX, Paclitaxel, reference compound] | 4.32 ± 0.52 µM | 2.35 ± 0.14 µM | 2.67 ± 0.41 µM | – | 2.35 to 4.32 µM | – |
